Measurements published in ChEMBL document CHEMBL3244036, “Inhibition of beef-brain and dog-heart (Na+ + k+) activated adenosine triphosphatase by carbon-3 branched cardenolides” (J Med Chem, 1978).

Legend:
Bos taurus [1] = organism: Bos taurus; assay: Inhibition of beef-brain Na(+)/K(+) ATPase assessed as oxidation of NADH using ATP substrate preincubated for 5 mins
Summary of the method: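 Microsomal enzyme from frozen, partially thawed beef brain. Pyruvate kinase/lactate dehydrogenase-coupled system with inhibitor (in water, or DMSO made up with water) preincubated 5 min before adding ATP. NADH oxidation followed photometrically. Final volume 2.95 mL. At least four roughly log-equidistant concentrations, each in duplicate or triplicate. IC50 from linear regression of % inhibition against log concentration.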

Canis lupus familiaris = organism: Canis lupus familiaris; assay: Inhibition of dog-heart microsomal Na(+)/K(+) ATPase using ATP substrate
Summary of the method: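 Microsomal enzyme from frozen dog heart in Tris-HCl pH 7.4 containing MgCl2, KCl and NaCl. Preincubated with inhibitor for 5 min, then pyruvate kinase, lactate dehydrogenase, phosphoenolpyruvate and NADH added. Reaction started with ATP; NADH oxidation read photometrically. At least four log-spaced concentrations, each in duplicate or triplicate. Linear regression of % inhibition against log concentration.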

Bos taurus [2] = organism: Bos taurus; assay: Inhibition of beef-brain Na(+)/K(+) ATPase assessed as oxidation of NADH using ATP substrate at 5 uM preincubated for 5 mins relative to digitoxigenin

Row | Compound | ID50 (Bos taurus [1]) | ID50 (Canis lupus familiaris) | fold change (FC) (Bos taurus [2])
1 | C[C@]12CC[C@](O)(C(O)CO)C[C@H]1CC[C@@H]1[C@@H]2CC[C@]2(C)[C@@H](C3=CC(=O)OC3)CC[C@]12O (some centres not stated) | 1.7 µmol |  | 
2 | C[C@]12CC[C@H](O)C[C@H]1CC[C@@H]1[C@@H]2CC[C@]2(C)[C@@H](C3=CC(=O)OC3)CC[C@]12O | 0.096 µmol | 0.035 µmol | 
3 | C[C@]12CC[C@](O)(CC(O)CO)C[C@H]1CC[C@@H]1[C@@H]2CC[C@]2(C)[C@@H](C3=CC(=O)OC3)CC[C@]12O (some centres not stated) | 2.34 µmol |  | 
4 | C[C@]12CC[C@@](O)(C(O)CO)C[C@H]1CC[C@@H]1[C@@H]2CC[C@]2(C)[C@@H](C3=CC(=O)OC3)CC[C@]12O (some centres not stated) | 15.4 µmol | 7.8 µmol | 100
5 | C=C[C@]1(O)CC[C@@]2(C)[C@H](CC[C@@H]3[C@@H]2CC[C@]2(C)[C@@H](C4=CC(=O)OC4)CC[C@]32O)C1 | 0.31 µmol | 0.092 µmol | 100
6 | C[C@]12CC[C@@](O)(C3CO3)C[C@H]1CC[C@@H]1[C@@H]2CC[C@]2(C)[C@@H](C3=CC(=O)OC3)CC[C@]12O (some centres not stated) | 2.03 µmol | 1.1 µmol | 100
7 | C[C@]12CC[C@](O)(C3CO3)C[C@H]1CC[C@@H]1[C@@H]2CC[C@]2(C)[C@@H](C3=CC(=O)OC3)CC[C@]12O (some centres not stated) | 3.17 µmol |  | 
8 | C[C@]12CC[C@@](O)(CC3CO3)C[C@H]1CC[C@@H]1[C@@H]2CC[C@]2(C)[C@@H](C3=CC(=O)OC3)CC[C@]12O (some centres not stated) | 3.65 µmol | 1.69 µmol | 100
9 | C[C@]12CC[C@@H](O)C[C@H]1CC[C@@H]1[C@@H]2CC[C@]2(C)[C@@H](C3=CC(=O)OC3)CC[C@]12O | 1.17 µmol |  | 
10 | C[C@]12CC[C@](O)(CC3CO3)C[C@H]1CC[C@@H]1[C@@H]2CC[C@]2(C)[C@@H](C3=CC(=O)OC3)CC[C@]12O (some centres not stated) | 4.06 µmol |  | 
11 | C[C@]12CC[C@@](O)(CC(O)CO)C[C@H]1CC[C@@H]1[C@@H]2CC[C@]2(C)[C@@H](C3=CC(=O)OC3)CC[C@]12O (some centres not stated) | 7.66 µmol | 4.44 µmol | 100
12 | CC[C@@]1(O)CC[C@@]2(C)[C@H](CC[C@@H]3[C@@H]2CC[C@]2(C)[C@@H](C4=CC(=O)OC4)CC[C@]32O)C1 | 6.4 µmol |  | 
13 | C=CC[C@]1(O)CC[C@@]2(C)[C@H](CC[C@@H]3[C@@H]2CC[C@]2(C)[C@@H](C4=CC(=O)OC4)CC[C@]32O)C1 | 1.25 µmol | 0.55 µmol | 100
14 | C[C@]1(O)CC[C@@]2(C)[C@H](CC[C@@H]3[C@@H]2CC[C@]2(C)[C@@H](C4=CC(=O)OC4)CC[C@]32O)C1 | 0.92 µmol | 0.32 µmol | 100
15 | C=C[C@@]1(O)CC[C@@]2(C)[C@H](CC[C@@H]3[C@@H]2CC[C@]2(C)[C@@H](C4=CC(=O)OC4)CC[C@]32O)C1 | 6.68 µmol |  | 
16 | C[C@@]1(O)CC[C@@]2(C)[C@H](CC[C@@H]3[C@@H]2CC[C@]2(C)[C@@H](C4=CC(=O)OC4)CC[C@]32O)C1 | 11.4 µmol |  | 
17 | C=CC[C@@]1(O)CC[C@@]2(C)[C@H](CC[C@@H]3[C@@H]2CC[C@]2(C)[C@@H](C4=CC(=O)OC4)CC[C@]32O)C1 | 5.81 µmol |  | 
18 | C[C@]12CC[C@@](O)(c3ccccc3)C[C@H]1CC[C@@H]1[C@@H]2CC[C@]2(C)[C@@H](C3=CC(=O)OC3)CC[C@]12O | 2.11 µmol | 0.6 µmol | 100
19 | C[C@]12CC[C@]3(CO3)C[C@H]1CC[C@@H]1[C@@H]2CC[C@]2(C)[C@@H](C3=CC(=O)OC3)CC[C@]12O | 0.74 µmol |  | 
20 | CC[C@]1(O)CC[C@@]2(C)[C@H](CC[C@@H]3[C@@H]2CC[C@]2(C)[C@@H](C4=CC(=O)OC4)CC[C@]32O)C1 | 2.15 µmol | 0.73 µmol | 100
21 | C[C@]12CC[C@](O)(c3ccccc3)C[C@H]1CC[C@@H]1[C@@H]2CC[C@]2(C)[C@@H](C3=CC(=O)OC3)CC[C@]12O | 5.81 µmol |  | 
22 | C#C[C@]1(O)CC[C@@]2(C)[C@H](CC[C@@H]3[C@@H]2CC[C@]2(C)[C@@H](C4=CC(=O)OC4)CC[C@]32O)C1 | 0.25 µmol | 0.12 µmol | 100
23 | C#C[C@@]1(O)CC[C@@]2(C)[C@H](CC[C@@H]3[C@@H]2CC[C@]2(C)[C@@H](C4=CC(=O)OC4)CC[C@]32O)C1 | 2.11 µmol |  | 
24 | C[C@]12CC[C@@]3(CO3)C[C@H]1CC[C@@H]1[C@@H]2CC[C@]2(C)[C@@H](C3=CC(=O)OC3)CC[C@]12O | 0.71 µmol | 0.275 µmol | 100
